Screening results (PubChem BioAssay)
Shown are actives, neighbours in structure and some others; about 3.8% of the full set was active somewhere.
KCNK9 block: blocks the human KCNK9 two-pore domain potassium channel; Q9NPC2; HEK293 KCNK9, FluxOR thallium flux fluorescence; hits give low values; B-score at 10 µM; 310,000 compounds, 1.2% hits;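 active = ratio B-score over 3 SD below the library mean, with starting fluorescence within 5 SD of its mean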;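 note: negative B-score means less thallium flux so channel inhibition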
Kir21 inh: Kir2.1 (mouse) channel inhibition; P35561; HEK293-Kir2.1, FluxOR thallium flux fluorescence; hits give low values; B-score at 10 µM; 310,000 compounds, 0.85% hits; AID 1672;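 active = fluorescence ratio B-score at or below minus 3 SD of library scores, with starting-brightness B-score within 2 SD, cut at about -4.2 in these data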;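 note: channel flux triggered by added potassium and thallium sulfate stimulus; B-score of peak minus minimum fluorescence over baseline after thallium stimulus; more negative B-score means stronger Kir2.1 block with less thallium influx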
KCNK3 block: human KCNK3 channel inhibition, primary screen. AID 602410. B-score at 10 µM. CHO-KCNK3 thallium flux, FluxOR fluorescence; hits give low values. 340,000 compounds, 0.84% hits;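 active = B-score under library mean minus 4 SD, starting fluorescence ratio at most library mean plus 5 SD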;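 note: more negative B-score means stronger inhibition of thallium flux through KCNK3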
KCNQ1 inh: inhibitors of human KCNQ1 potassium channel; CHO-K1 KCNQ1, FluxOR thallium flux fluorescence; hits give high values; B-score at 10 µM; P51787; 310,000 compounds, 1.3% hits;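 active = compounds whose thallium flux B-score, printed positive for inhibition, exceeds three library SD while starting fluorescence stays within three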;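 note: channel opened by potassium depolarization with thallium stimulus after 20 min compound exposure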
hERG protect: hERG (human) protection from proarrhythmic block; Q12809; CHO-hERG, FluxOR thallium flux, dofetilide IC70 present; activation (rescue from dofetilide block), less the hit threshold, % at 10 µM; 310,000 compounds, 0.51% hits; AID 1511;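 active = activation above the mean of controls blocked by dofetilide plus 5 SD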;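 note: thallium influx through hERG after potassium depolarization seen as dye fluorescence rise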
KCNQ1 act: human KCNQ1 channel potentiation or activation; 310,000 compounds, 0.35% hits; B-score at 10 µM; CHO-K1 KCNQ1, thallium flux FluxOR fluorescence; hits give high values; P51787;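 active = fluorescence ratio B-score, a plate-corrected score, at least three library SD, with initial intensity B-score within 5 SD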
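Assay system: CHO-K1 cells stably expressing KCNQ1. Medium: assay buffer for compound exposure, DMSO matched across wells. Timing: 37 °C overnight plating, 90-min dark dye load, 20-min compound pretreatment. Signal: kinetic FluxOR fluorescence, 10 s baseline plus 110 s post-stimulus.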
KCNK9 block conf: human KCNK9 inhibitor confirmation; shares compounds with KCNK9 block; HEK293 KCNK9 cells, FluxOR thallium flux fluorescence; inhibition, % at 10 µM; 4,900 compounds, 43% hits; AID 492992;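 active = thallium signal inhibited by more than 5 SD of the compound-free buffer control wells, on both duplicate plates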;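 note: 0% = assay buffer control wells without compound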
Kir2-1 spec: mouse Kir2.1 off-target activity of KCNK9 modulators | inhibition, % at 10 µM | shares compounds with KCNK9 block | 4,900 compounds, 4% hits | AID 492993 | Kir2.1 cells, FluxOR thallium flux fluorescence;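 active = thallium signal drop more than 5 SD beyond the mean of the no-compound control wells, seen in both duplicate plates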;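 note: signal is fluorescence rise after thallium addition divided by baseline fluorescence; plate controls were assay buffer only for no effect and full block by chlorpromazine control for full effect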
HEK293 Tl ctr: non-induced cell nonspecific activity of KCNK9 modulators. 4,900 compounds, 40% hits. AID 492997. non-induced KCNK9-HEK293, FluxOR thallium flux. inhibition, % at 10 µM. shares compounds with KCNK9 block;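 active = thallium signal drop beyond 5 SD of the untreated control mean, on both duplicate plates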;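 note: plate controls were buffer only IC0 wells for no effect and SID17386958 at its maximal inhibitory level for full effect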
* marks the source's active call; other numbers are inactive results; i = inactive; / = not tested or not shown.

SMILES	KCNK9 block	Kir21 inh	KCNK3 block	KCNQ1 inh	hERG protect	KCNQ1 act	KCNK9 block conf	Kir2-1 spec	HEK293 Tl ctr
O=C(c1cc(COc2c(F)cccc2F)on1)N1CCC(c2ccccc2F)C1 (stereo not given)	i	0.05	i	i	-14	i	i	i	i
CN(Cc1cc(-c2ccccc2)on1)C(=O)c1cc(COc2c(F)cccc2F)on1	-13*	-0.92	i	i	-19	i	66%*	i	30%*
CNc1nnc(CSc2nc3ccccc3s2)s1	i	-0.23	i	i	-10	i	/	/	/
O=C(Nc1ccc(N2CCCC2)c(Cl)c1)c1ccco1	i	1.1	i	i	-6	i	/	/	/
O=C1OC[C@H]2CCCN2C(=O)[C@@H](CC(=O)N(CCO)Cc2ccccc2)C/C=C\C[C@H]1Cc1ccc(F)cc1	/	/	i	/	/	/	/	/	/
N#CCC(=O)N/N=C/c1cn(Cc2ccccc2C#N)c2ccccc12	i	0	i	i	1	i	/	/	/
Cc1oc(CC(C)C)cc1C(=O)Nc1cccc2ccccc12	-9.5*	0.92	i	i	-4	i	i	i	40%*
CC[C@@H](C)[C@H](CNC)NC[C@@H](Cc1cccc2ccccc12)NCCc1cccc(C(F)(F)F)c1	-9*	-6.5*	i	9*	-42	i	38%*	52%*	34%*
O=C(Nc1nccs1)c1cc(-c2ccccn2)nc2c(Cl)cccc12	i	-0.58	i	i	-10	i	/	/	/
COc1ccc2cc(C#N)c(N3CCN(C(=O)c4ccccc4C)CC3)nc2c1	i	-1.2	i	i	-12	i	i	i	i
O=C(c1ccc(-c2cccc(C(F)(F)F)c2)o1)N1CCN(c2ccccc2O)CC1	-8.5*	1.1	i	i	-16	i	50%*	i	i
CCN(CC)c1ccc(C2C(C(=O)OC(C)C)C(=O)CC(C)(O)C2C(=O)OC(C)C)cc1 (stereo not given)	i	0.57	i	i	-7	i	/	/	/
COc1ccc(/C=N/NC(=O)C(=O)N2CCCCCC2)cc1[N+](=O)[O-]	i	0.91	i	i	-4	i	/	/	/
Cc1ccc(-c2nc(C(=O)NCC3CCCO3)cc3c2[nH]c2ccccc23)cc1 (stereo not given)	-17*	-1.2	i	12*	-38	i	65%*	i	33%*
COc1cccc(CNC(=O)CSCc2cnn(-c3ccccc3)c2-n2cccc2)c1OC	i	-2	i	i	-18	i	i	31%*	i
COc1ccccc1NC(=O)Nc1nnc(C(C)c2ccccc2)s1 (stereo not given)	-10*	-0.33	i	i	-11	i	56%*	i	24%*
Cc1ccc(NC(=O)CSc2n[nH]c(C)c2[N+](=O)[O-])cc1	i	0.87	i	i	-5	i	/	/	/
CCN(CC)S(=O)(=O)c1ccc(N2CCN(S(=O)(=O)c3ccccc3)CC2)nc1	i	-1.6	i	i	-12	i	/	/	/
Cc1ccc(-c2[nH]ncc2/C=C(\C#N)C(=O)NC2CCCCC2)cc1	i	0.6	i	i	-12	i	i	i	i
CCOC(=O)c1cnc2ccc(OC)cc2c1NCc1ccccc1	i	0.16	i	i	-20	i	i	i	i
O=C(CCN1C(=O)/C(=C\c2ccccc2Cl)SC1=S)Nc1cccnc1	i	2.7	i	i	-27	i	/	/	/
N/C(=N\c1nc(CSc2ccc(Cl)cc2)cc(=O)[nH]1)Nc1cccc2ccccc12	i	0.01	i	i	-3	i	i	i	i
